This note sets out measurements from ChEMBL document CHEMBL1140448 (J Med Chem, 2005).

Molecules are shown by their SMILES. Where only a bound is given, the exact number is not on record here.

Usually IC50 stands for the concentration that inhibits the measured activity by half. Usually Inhibition stands for the relative decrease from the control value, in per cent.

Assay [1] is filed under the species Rattus norvegicus. Briefly: Inhibitory concentration on PRL release from rat pituitary cells. In kind it is functional, cell-based. The settings on record: Pituitary gland cell. An outline of the steps:
(§1)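 Anterior pituitaries from female Wistar rats (180-200 g) dispersed with dispase. Cells seeded at (0.5-5) × 10^5 per well in MEM with 10% FCS and attached at least 3 days. Then 4 h incubation with or without analogue plus 10 nM GHRH, four dishes per group. Rat GH and PRL measured by commercial assay; response given as % change versus untreated control dishes.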

Assay [2] deals with Somatostatin receptor type 5 (Homo sapiens, UniProt P35346). Nature of the assay: Inhibitory concentration against human somatostatin receptor type 5 in CHO-K1 cells. The assay is classed as cell-based. An outline of the steps: (§2)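 Competitive binding on membranes (25-50 µg protein) from stably transfected cells expressing one human sst subtype: CC531 for sst2, CHO-K1 for sst3 and sst5. Stopped with ice-cold Hepes buffer pH 7.6 and centrifuged; washed pellet γ-counted. Nonspecific binding taken with 1 µM unlabeled SRIF analogue.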
Sequence of Somatostatin receptor type 5 (P35346 whole entry): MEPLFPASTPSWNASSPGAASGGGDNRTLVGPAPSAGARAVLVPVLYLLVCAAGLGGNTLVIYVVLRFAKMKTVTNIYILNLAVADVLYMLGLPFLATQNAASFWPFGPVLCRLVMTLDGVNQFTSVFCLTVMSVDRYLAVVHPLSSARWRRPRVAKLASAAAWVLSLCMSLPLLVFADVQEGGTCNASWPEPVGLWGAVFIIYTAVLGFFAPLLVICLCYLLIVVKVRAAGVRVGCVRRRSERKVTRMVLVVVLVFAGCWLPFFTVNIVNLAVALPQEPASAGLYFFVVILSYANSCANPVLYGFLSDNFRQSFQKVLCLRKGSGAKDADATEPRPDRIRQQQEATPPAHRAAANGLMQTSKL

Assay [3] addresses Somatostatin receptor type 3 (Homo sapiens, UniProt P32745). Briefly: Inhibitory concentration against human somatostatin receptor type 3 in CHO-K1 cells. In kind it is cell-based. The method in brief:
as §2

The target in assay [4] is Somatostatin receptor type 2 (Homo sapiens, UniProt P30874). Nature of the assay: Inhibitory concentration against human somatostatin receptor type 2 in CC531 cells. In kind it is cell-based. The method in brief: as §2
Sequence of Somatostatin receptor type 2 (P30874 whole entry): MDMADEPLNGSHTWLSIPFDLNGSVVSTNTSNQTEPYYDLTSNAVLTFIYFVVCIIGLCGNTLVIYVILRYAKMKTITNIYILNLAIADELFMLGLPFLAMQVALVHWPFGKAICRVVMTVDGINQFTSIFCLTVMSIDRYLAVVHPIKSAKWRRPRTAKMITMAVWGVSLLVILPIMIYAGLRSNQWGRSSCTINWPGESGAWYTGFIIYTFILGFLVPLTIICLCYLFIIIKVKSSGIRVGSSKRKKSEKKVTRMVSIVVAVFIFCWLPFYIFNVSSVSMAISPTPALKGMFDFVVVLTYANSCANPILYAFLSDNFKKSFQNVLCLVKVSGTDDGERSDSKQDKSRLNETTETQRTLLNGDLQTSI
Assay [5] is filed under the species Rattus norvegicus. Nature of the assay: Percent inhibition on GH release from rat pituitary cells. In kind it is functional, Pituitary gland cell. More on the design: concentration or dose not given beside the values. The method in brief:
as §1

The species named for assay [6] is Rattus norvegicus. Briefly: Percent inhibition on PRL release from rat pituitary cells. The assay is classed as functional, Pituitary gland cell. More on the design: concentration or dose not given beside the values. The method in brief:
as §1

For assay [7], the species on record is Rattus norvegicus. Nature of the assay: Inhibitory concentration on GH release from rat pituitary cells. In kind it is functional, cell-based. As to conditions: Pituitary gland cell. The method in brief:
as §1

Sequence of Somatostatin receptor type 3 (P32745 whole entry): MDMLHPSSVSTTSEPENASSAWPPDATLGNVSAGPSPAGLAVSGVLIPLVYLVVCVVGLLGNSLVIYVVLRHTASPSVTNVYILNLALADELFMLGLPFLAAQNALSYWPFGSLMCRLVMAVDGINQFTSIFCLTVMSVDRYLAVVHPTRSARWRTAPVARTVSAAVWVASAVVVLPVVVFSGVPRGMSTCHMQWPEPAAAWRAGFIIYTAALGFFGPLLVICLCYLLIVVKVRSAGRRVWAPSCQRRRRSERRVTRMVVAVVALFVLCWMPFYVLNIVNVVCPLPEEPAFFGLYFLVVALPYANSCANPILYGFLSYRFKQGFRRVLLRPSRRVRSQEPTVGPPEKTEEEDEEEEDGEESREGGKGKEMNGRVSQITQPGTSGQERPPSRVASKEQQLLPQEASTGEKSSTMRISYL

In the case of `CC(C)[C@@H]1NC(=O)[C@H](CCCCN)NC(=O)[C@@H](Cc2c[nH]c3ccccc23)NC(=O)[C@H](Cc2ccc(O)cc2)NC(=O)[C@@H](NC(=O)[C@H](N)Cc2ccc(N)cc2)CSSC[C@@H](C(=O)N[C@H](CC(=O)O)C(N)=O)NC1=O` [listing 1 of 2 here], the half-maximal inhibitory concentration (IC50) in the assay listed under Rattus norvegicus [1] was over 100 nM; in assay [2], 30 nM; in assay [3], over 1000 nM; in assay [4] it was 1.1 nM.
`CC(C)[C@@H]1NC(=O)[C@H](CCCCN)NC(=O)[C@@H](Cc2c[nH]c3ccccc23)NC(=O)[C@H](Cc2ccc(O)cc2)NC(=O)[C@@H](NC(=O)[C@H](N)Cc2ccc(N)c(I)c2)CSSC[C@@H](C(=O)N[C@H](C(N)=O)[C@@H](C)O)NC1=O` [listing 1 of 2 here]: the Inhibition in the assay listed under Rattus norvegicus [5] worked out at 60%; in the assay listed under Rattus norvegicus [6], 35%.
For the molecule `CC(C)[C@@H]1NC(=O)[C@H](CCCCN)NC(=O)[C@@H](Cc2c[nH]c3ccccc23)NC(=O)[C@H](Cc2ccc(O)cc2)NC(=O)[C@@H](NC(=O)[C@H](N)Cc2ccc(N)cc2)CSSC[C@@H](C(=O)N[C@@H](CC(=O)O)C(N)=O)NC1=O` [listing 1 of 2 here], the IC50 in the assay filed under Rattus norvegicus [7] is 14.8 nM; in the assay listed under Rattus norvegicus [1] it was 26 nM; in assay [2] it was 54 nM; in assay [3], over 1000 nM; in assay [4], 11 nM.
Regarding `CC(C)[C@@H]1NC(=O)[C@H](CCCCN)NC(=O)[C@@H](Cc2c[nH]c3ccccc23)NC(=O)[C@H](Cc2ccc(O)cc2)NC(=O)[C@@H](NC(=O)[C@H](N)Cc2ccc(N)cc2)CSSC[C@@H](C(=O)N[C@H](CC(=O)O)C(N)=O)NC1=O` [listing 2 of 2 here], the Inhibition in the assay filed under Rattus norvegicus [5] was 18%; in the assay filed under Rattus norvegicus [6], 11%.
With `C[C@H](N)C(=O)NCC(=O)N[C@H]1CSSC[C@@H](C(=O)O)NC(=O)[C@H](CO)NC(=O)[C@H]([C@@H](C)O)NC(=O)[C@H](Cc2ccccc2)NC(=O)[C@H]([C@@H](C)O)NC(=O)[C@H](CCCCN)NC(=O)[C@H](Cc2c[nH]c3ccccc23)NC(=O)[C@H](Cc2ccccc2)NC(=O)[C@H](Cc2ccccc2)NC(=O)[C@H](CC(N)=O)NC(=O)[C@H](CCCCN)NC1=O` [SOMATOSTATIN], the IC50 was 0.1 nM in the assay filed under Rattus norvegicus [7] and 0.2 nM in the assay listed under Rattus norvegicus [1]. Also, the Inhibition is 66% in the assay filed under Rattus norvegicus [5] and 30% in the assay filed under Rattus norvegicus [6].
As to `CC(C)[C@@H]1NC(=O)[C@H](CCCCN)NC(=O)[C@@H](Cc2c[nH]c3ccccc23)NC(=O)[C@H](Cc2ccc(O)c(I)c2)NC(=O)[C@@H](NC(=O)[C@H](N)Cc2ccc(N)c(I)c2)CSSC[C@@H](C(=O)N[C@H](C(N)=O)[C@@H](C)O)NC1=O` [listing 1 of 2 here], the results for the Inhibition in the assay filed under Rattus norvegicus [5] and in the assay listed under Rattus norvegicus [6] were 58% and 29%, respectively.
Regarding `CC(C)[C@@H]1NC(=O)[C@H](CCCCN)NC(=O)[C@@H](Cc2c[nH]c3ccccc23)NC(=O)[C@H](Cc2ccc(O)cc2)NC(=O)[C@@H](NC(=O)[C@H](N)Cc2ccc(N)cc2)CSSC[C@@H](C(=O)N[C@@H](CC(=O)O)C(N)=O)NC1=O` [listing 2 of 2 here], the results for the Inhibition in the assay listed under Rattus norvegicus [5] and in the assay listed under Rattus norvegicus [6] were 41% and -9%, respectively.
In the case of `CC(C)[C@@H]1NC(=O)[C@H](CCCCN)NC(=O)[C@@H](Cc2c[nH]c3ccccc23)NC(=O)[C@H](Cc2ccc(O)cc2)NC(=O)[C@@H](NC(=O)[C@H](N)Cc2ccc(N)c(I)c2)CSSC[C@@H](C(=O)N[C@@H](CC(=O)O)C(N)=O)NC1=O` [listing 1 of 2 here], the 50% inhibitory concentration (IC50) is 74 nM in assay [2], over 1000 nM in assay [3] and 12 nM in assay [4].
As for `CC(C)[C@@H]1NC(=O)[C@H](CCCCN)NC(=O)[C@@H](Cc2c[nH]c3ccccc23)NC(=O)[C@H](Cc2ccc(O)c(I)c2)NC(=O)[C@@H](NC(=O)[C@H](N)Cc2ccc(N)c(I)c2)CSSC[C@@H](C(=O)N[C@@H](CC(=O)O)C(N)=O)NC1=O` [listing 1 of 2 here], the Inhibition was 55% in the assay listed under Rattus norvegicus [5] and 15% in the assay listed under Rattus norvegicus [6].
For `CC(C)[C@@H]1NC(=O)[C@H](CCCCN)NC(=O)[C@@H](Cc2c[nH]c3ccccc23)NC(=O)[C@H](Cc2ccc(O)c(I)c2)NC(=O)[C@@H](NC(=O)[C@H](N)Cc2ccc(N)cc2)CSSC[C@@H](C(=O)N[C@H](C(N)=O)[C@@H](C)O)NC1=O` [listing 1 of 2 here], the values for the Inhibition in the assay listed under Rattus norvegicus [5] and in the assay listed under Rattus norvegicus [6] were 12% and 14%, respectively.
Regarding `CC(C)[C@@H]1NC(=O)[C@H](CCCCN)NC(=O)[C@@H](Cc2c[nH]c3ccccc23)NC(=O)[C@H](Cc2ccc(O)cc2)NC(=O)[C@@H](NC(=O)[C@H](N)Cc2ccc(N)cc2)CSSC[C@@H](C(=O)N[C@H](C(N)=O)[C@@H](C)O)NC1=O` [listing 1 of 2 here], the Inhibition in the assay filed under Rattus norvegicus [5] turned out to be 47%; in the assay filed under Rattus norvegicus [6], 20%.
For `CC(C)[C@@H]1NC(=O)[C@H](CCCCN)NC(=O)[C@@H](Cc2c[nH]c3ccccc23)NC(=O)[C@H](Cc2ccc(O)cc2)NC(=O)[C@@H](NC(=O)[C@H](N)Cc2ccc(N)c(I)c2)CSSC[C@@H](C(=O)N[C@@H](CC(=O)O)C(N)=O)NC1=O` [listing 2 of 2 here], the Inhibition in the assay listed under Rattus norvegicus [5] is listed as 17%; in the assay filed under Rattus norvegicus [6] it was 12%.
`CC(C)[C@@H]1NC(=O)[C@H](CCCCN)NC(=O)[C@@H](Cc2c[nH]c3ccccc23)NC(=O)[C@H](Cc2ccc(O)cc2)NC(=O)[C@@H](NC(=O)[C@H](N)Cc2ccc(N)cc2)CSSC[C@@H](C(=O)N[C@@H](C(N)=O)[C@H](C)O)NC1=O` [listing 1 of 2 here]: the Inhibition is -11% in the assay listed under Rattus norvegicus [5] and 8% in the assay listed under Rattus norvegicus [6].
Turning to `CC(C)[C@@H]1NC(=O)[C@H](CCCCN)NC(=O)[C@@H](Cc2c[nH]c3ccccc23)NC(=O)[C@H](Cc2ccc(O)cc2)NC(=O)[C@@H](NC(=O)[C@H](N)Cc2ccc(N)cc2)CSSC[C@@H](C(=O)N[C@@H](C(N)=O)[C@H](C)O)NC1=O` [listing 2 of 2 here], the values for the IC50 in assay [3] and in assay [4] were over 1000 nM and 17 nM, respectively.
With `CC(C)[C@@H]1NC(=O)[C@H](CCCCN)NC(=O)[C@@H](Cc2c[nH]c3ccccc23)NC(=O)[C@H](Cc2ccc(O)cc2)NC(=O)[C@@H](NC(=O)[C@H](N)Cc2ccccc2)CSSC[C@@H](C(=O)N[C@@H](CC(=O)O)C(N)=O)NC1=O`, the half-maximal inhibitory concentration (IC50) is 1.1 nM in the assay filed under Rattus norvegicus [7], over 1000 nM in assay [3] and 18.6 nM in assay [4].
`CC(C)[C@@H]1NC(=O)[C@H](CCCCN)NC(=O)[C@@H](Cc2c[nH]c3ccccc23)NC(=O)[C@H](Cc2ccc(O)cc2)NC(=O)[C@@H](NC(=O)[C@H](N)Cc2ccc(N)cc2)CSSC[C@@H](C(=O)N[C@H](C(N)=O)[C@@H](C)O)NC1=O` [listing 2 of 2 here]: the half-maximal inhibitory concentration (IC50) was 0.08 nM in the assay filed under Rattus norvegicus [7], 2.2 nM in the assay filed under Rattus norvegicus [1], over 1000 nM in assay [3] and 1.6 nM in assay [4].
Regarding `CC(C)[C@@H]1NC(=O)[C@H](CCCCN)NC(=O)[C@@H](Cc2c[nH]c3ccccc23)NC(=O)[C@H](Cc2ccc(O)c(I)c2)NC(=O)[C@@H](NC(=O)[C@H](N)Cc2ccc(N)cc2)CSSC[C@@H](C(=O)N[C@H](C(N)=O)[C@@H](C)O)NC1=O` [listing 2 of 2 here], the IC50 was over 1000 nM in assay [3] and 6.2 nM in assay [4].
On to `CC(C)[C@@H]1NC(=O)[C@H](CCCCN)NC(=O)[C@@H](Cc2c[nH]c3ccccc23)NC(=O)[C@H](Cc2ccc(O)cc2)NC(=O)[C@@H](NC(=O)[C@H](N)Cc2ccc(N)c(I)c2)CSSC[C@@H](C(=O)N[C@H](C(N)=O)[C@@H](C)O)NC1=O` [listing 2 of 2 here], for which the IC50 was 0.1 nM in the assay filed under Rattus norvegicus [7], 0.1 nM in the assay filed under Rattus norvegicus [1], over 1000 nM in assay [3] and 1.4 nM in assay [4].
With `CC(C)[C@@H]1NC(=O)[C@H](CCCCN)NC(=O)[C@@H](Cc2c[nH]c3ccccc23)NC(=O)[C@H](Cc2ccc(O)c(I)c2)NC(=O)[C@@H](NC(=O)[C@H](N)Cc2ccc(N)c(I)c2)CSSC[C@@H](C(=O)N[C@H](C(N)=O)[C@@H](C)O)NC1=O` [listing 2 of 2 here], the concentration for half-maximal inhibition (IC50) in the assay filed under Rattus norvegicus [7] is 0.15 nM; in the assay listed under Rattus norvegicus [1] it was 0.23 nM; in assay [3], over 1000 nM; in assay [4], 0.63 nM.
For the molecule `CC(C)[C@@H]1NC(=O)[C@H](CCCCN)NC(=O)[C@@H](Cc2c[nH]c3ccccc23)NC(=O)[C@H](Cc2ccc(O)c(I)c2)NC(=O)[C@@H](NC(=O)[C@H](N)Cc2ccc(N)c(I)c2)CSSC[C@@H](C(=O)N[C@@H](CC(=O)O)C(N)=O)NC1=O` [listing 2 of 2 here], the half-inhibitory concentration (IC50) was 2.9 nM in assay [2], over 1000 nM in assay [3] and 1.9 nM in assay [4].
